Assay results collected from several papers.
Target: Serine/threonine-protein kinase TAO3 (TAOK3, Homo sapiens, UniProt Q9H2K8)
Residues used in one study (Q9H2K8 1-898): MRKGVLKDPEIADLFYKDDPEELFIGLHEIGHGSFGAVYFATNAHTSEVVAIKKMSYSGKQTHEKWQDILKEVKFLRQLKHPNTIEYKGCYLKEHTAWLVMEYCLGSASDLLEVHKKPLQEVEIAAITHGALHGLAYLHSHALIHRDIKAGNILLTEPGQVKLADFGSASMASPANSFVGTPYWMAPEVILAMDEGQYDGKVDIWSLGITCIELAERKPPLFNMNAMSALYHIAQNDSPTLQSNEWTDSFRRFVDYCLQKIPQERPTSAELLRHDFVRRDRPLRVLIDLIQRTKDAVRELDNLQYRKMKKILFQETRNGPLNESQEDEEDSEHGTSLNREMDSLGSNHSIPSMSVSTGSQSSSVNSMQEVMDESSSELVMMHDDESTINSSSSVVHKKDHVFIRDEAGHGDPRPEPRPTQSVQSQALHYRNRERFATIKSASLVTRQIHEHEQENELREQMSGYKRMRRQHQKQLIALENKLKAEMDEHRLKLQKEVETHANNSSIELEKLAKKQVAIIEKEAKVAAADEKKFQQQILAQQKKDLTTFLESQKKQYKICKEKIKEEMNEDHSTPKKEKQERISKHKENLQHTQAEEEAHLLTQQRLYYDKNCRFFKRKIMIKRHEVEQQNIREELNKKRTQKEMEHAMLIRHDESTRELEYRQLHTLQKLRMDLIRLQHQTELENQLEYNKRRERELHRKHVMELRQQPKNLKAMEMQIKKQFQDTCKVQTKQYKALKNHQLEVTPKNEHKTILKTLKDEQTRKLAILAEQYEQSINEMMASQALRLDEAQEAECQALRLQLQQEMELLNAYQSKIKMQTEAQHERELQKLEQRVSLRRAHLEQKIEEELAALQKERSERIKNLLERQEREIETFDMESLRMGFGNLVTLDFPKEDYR

Structure (SMILES) | assay | conditions | remaining binding [%]
CC1=C(C#N)[C@@H](c2ccc3[nH]nc(C)c3c2)C(C#N)=C(c2ccc(Cl)cc2)N1 | cell-free assay, competition with immobilised ligand | 1 µM | 100
CC1CCCN1c1nccc(-c2cnn3ncccc23)n1 (stereo not shown) | binding | 1 µM | 48
CS(=O)(=O)c1cc(C2(NC(=O)c3cncc4c3cnn4-c3ccc(F)cc3)CC2)ccn1 | cell-free assay, competition with immobilised ligand | 1 µM | 97
O=C(NCCCN1CCOCC1)c1ccc(Nc2ncc(Cl)c(-c3ccc(Cl)s3)n2)cc1 | binding, competition with immobilised ligand | 1 µM | 49
N[C@H]1CCN(c2nccc(-c3cnn4ncccc34)n2)C1 | binding | 1 µM | 100
C[C@@H](c1ccc(-n2cnc3c(N)ncnc32)cc1)N1CCc2nn(C)c(Cc3ccccc3)c2C1=O | binding, competition with immobilised ligand | 0.1 µM | 77
Cn1nc(C(F)(F)F)cc1-c1cnc(N2CCc3cc(S(=O)(=O)Nc4c(F)cc(Cl)cc4F)cc(N4CCCC4=O)c32)nc1 | cell-free assay, competition with immobilised ligand | 1 µM | 93
c1cnn2ncc(-c3ccnc(N4CCC45COC5)n3)c2c1 | binding | 1 µM | 73
Cn1cc(Cl)c2c(Oc3c(F)cc(Nc4cc(Cl)nc(N)n4)cc3F)ccnc21 | cell-free assay, competition with immobilised ligand | 0.1 µM | 100
F[C@@H]1CCN(c2nccc(-c3cnn4ncccc34)n2)C1 | binding | 1 µM | 55
CNC(=O)[C@@H]1CC[C@@H](n2c(-c3ccc4cnccc4c3)nc3ccc(C(=O)NCc4cccc(C(N)=O)c4)cc32)C1 | binding, competition with immobilised ligand | 1 µM | 93
c1cncc(-c2cccc(Nc3nccc(NC4CCCCC4)n3)c2)c1 | binding, competition with immobilised ligand | 10 µM | 98
Nc1cnc(N2CCc3cc(S(=O)(=O)Nc4c(F)cc(Cl)cc4F)cc(N4CCCC4=O)c32)nc1 | cell-free assay, competition with immobilised ligand | 1 µM | 70
CCN1CCN(Cc2ccc(C(=O)Nc3ccc(C)c(Oc4ccc5c(c4)CC(=O)N5)c3)cc2C(F)(F)F)CC1 | binding, competition with immobilised ligand | 1 µM | 100
c1ccc(N2CCN(Cc3nc4ccccc4[nH]3)CC2)nc1 | binding, competition with immobilised ligand | 1 µM | 86
O=C(Nc1c[nH]nc1C(=O)NC1CCNCC1)c1cc(F)cc(F)c1 | binding, competition with immobilised ligand | 1 µM | 70
CN(C)c1nccc(-c2cnc3ncccn23)n1 | binding | 1 µM | 68
O=C(c1ccc(Nc2nccc(-c3cc4ccccc4s3)n2)cc1)N1CCC(N2CCCC2)CC1 | binding, competition with immobilised ligand | 1 µM | 100
C[C@H]1CCN(c2nccc(-c3cnn4ncccc34)n2)C1 | binding | 1 µM | 86
COc1cnc(Nc2cccc(S(N)(=O)=O)c2)nc1N1CCN(c2ccccc2)C(=O)C1 | binding, competition with immobilised ligand | 1 µM | 93
COc1ccnn2ncc(-c3ccnc(N(C)C)n3)c12 | binding | 1 µM | 82
O=C(NCCCN1CCOCC1)c1ccc(Nc2nccc(-c3cc4ccccc4s3)n2)cc1 | binding, competition with immobilised ligand | 1 µM | 82
